We go through 14 molecules from ChEMBL document CHEMBL5325420, “Discovery of a spirocyclic 3-bromo-4,5-dihydroisoxazole covalent inhibitor of hGAPDH with antiproliferative activity against pancreatic cancer cells” (Eur J Med Chem, 2023).

Calls of active or inactive are those of the source. The rule behind the calls is not given here. Where only a bound is given, the exact number is not on record here.

The target of test [1] is Glyceraldehyde-3-phosphate dehydrogenase (Homo sapiens) (UniProt P04406). The experiment in a line: Covalent inhibition of human recombinant his tagged GAPDH expressed in Escherichia coli at 100 uM measured after 3 hrs by spectrophotometric analysis relative to control. Put shortly: (§1)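 His-tagged hGAPDH from E. coli, 2 μM, preincubated at 25 °C with 10, 50 or 100 μM inhibitor for 30 min or 3 h in 10 mM TEA, 5 mM EDTA, 10 mM arsenate, pH 7.6. Residual activity of aliquots (enzyme 30–50 nM) measured with 1.5 mM NAD+, 100 μM DL-GAP, NADH at 340 nm, 25 °C. Relative to untreated enzyme; independent duplicates, mean ± SD.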
Sequence of Glyceraldehyde-3-phosphate dehydrogenase (Homo sapiens) (P04406 2-335 limits assumed): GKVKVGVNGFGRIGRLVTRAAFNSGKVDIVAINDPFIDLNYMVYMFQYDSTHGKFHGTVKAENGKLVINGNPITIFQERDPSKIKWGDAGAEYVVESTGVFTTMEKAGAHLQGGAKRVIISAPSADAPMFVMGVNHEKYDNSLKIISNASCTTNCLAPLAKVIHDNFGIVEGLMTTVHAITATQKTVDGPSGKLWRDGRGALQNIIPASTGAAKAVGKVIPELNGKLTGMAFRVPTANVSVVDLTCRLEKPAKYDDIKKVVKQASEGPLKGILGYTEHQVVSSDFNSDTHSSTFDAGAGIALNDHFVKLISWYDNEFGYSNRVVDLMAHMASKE

The target is the same in test [2]. The experiment in a line: Covalent inhibition of human recombinant his tagged GAPDH expressed in Escherichia coli assessed as residual activity at 100 uM measured after 3 hrs by spectrophotometric analysis. The essentials:
as §1

Test [3] has the same target. The test is described as follows: Covalent inhibition of human recombinant his tagged GAPDH expressed in Escherichia coli at 50 uM measured after 30 mins by spectrophotometric analysis relative to control. The essentials:
as §1

Test [4] relates to PaCa-44. The experiment in a line: Antiproliferative activity against human PaCa-44 cells assessed as reduction in cell growth at 100 uM incubated for 48 hrs by crystal violet staining based analysis. Format: functional. The essentials:
(§2)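 PDAC lines and normal fibroblasts in DMEM-Glutamax, 10% FBS, 50 μg/ml gentamicin, 37 °C, 5% CO2. Seeded 5×10^3 cells/well for PDAC lines and 8×10^3 cells/well for fibroblasts. After 24 h, treated 48 h with 1–100 μM from 100 mM DMSO stocks. Crystal Violet read at A595, normalized to untreated cells. Mean ± SD (n = 4).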

Test [5] concerns the target Glyceraldehyde-3-phosphate dehydrogenase (Homo sapiens) (UniProt P04406). The test is described as follows: Inhibition of human recombinant his tagged GAPDH expressed in Escherichia coli at 10 uM incubated for 48 hrs relative to control. The essentials: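 Recombinant hGAPDH, 2 μM, with 10 μM inhibitor for 48 h at 37 °C in TEA/EDTA buffer, pH 7.6. Residual activity measured by the arsenate/NAD+/GAP assay, NADH at 340 nm, 25 °C. Expressed versus untreated enzyme; independent duplicates, mean ± SD.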

Test [6] shares this target. The experiment in a line: Inhibition of recombinant his tagged-GAPDH in human PANC-1 cells expressed in Escherichia coli at 100 uM relative to control.
For test [7] the target is unchanged. The experiment in a line: Binding affinity to human recombinant his tagged GAPDH expressed in Escherichia coli assessed as pseudo first order reaction at 2 mM at pH 7 in presence of beta mercaptoethanol measured for 1 hr by HPLC method.
For test [8] the target is unchanged. The experiment in a line: Binding affinity to human recombinant his tagged GAPDH expressed in Escherichia coli assessed as absolute rate constant at 2 mM at pH 7 in presence of beta mercaptoethanol measured for 1 hr by HPLC method.
Test [9] shares this target. The experiment in a line: Binding affinity to human recombinant his tagged GAPDH expressed in Escherichia coli assessed elimination of racker band at measured after 30 hrs by spectrophotometric analysis. The essentials: (§3)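 Racker band loss. 100 μM His-tagged hGAPDH (expressed in E. coli) with 200 μM inhibitor in 10 mM TEA, 5 mM EDTA, 10 mM KH2PO4, pH 7.6. Absorbance at 340 nm followed until reaction completion; traces fitted to a kinetic equation.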

For test [10] the target is unchanged. The test is described as follows: Binding affinity to human recombinant his tagged GAPDH expressed in Escherichia coli assessed as time constant at 200 uM measured after 30 hrs by spectrophotometric analysis. The essentials:
as §3

The target is the same in test [11]. The experiment in a line: Binding affinity to human recombinant his tagged GAPDH expressed in Escherichia coli assessed as time constant at 200 uM measured after 1 min by spectrophotometric analysis. Put shortly: as §3
Test [12] has the same target. The experiment in a line: Covalent inhibition of human recombinant his tagged GAPDH expressed in Escherichia coli at 10 uM measured after 30 mins by spectrophotometric analysis relative to control. Put shortly: as §1
For test [13] the target is unchanged. The test is described as follows: Binding affinity to human recombinant his tagged GAPDH expressed in Escherichia coli assessed elimination of racker band measured within 1 min by spectrophotometric analysis. The essentials:
as §3

In the next test the test system is PaCa-3. The experiment in a line: Antiproliferative activity against human PaCa-3 cells assessed as reduction in cell growth at 1 to 100 uM incubated for 48 hrs by crystal violet staining based analysis. It is filed as functional. To be noted: dose 1-100 µM. Put shortly:
as §2

Test [14] deals with PaCa-44. The test is described as follows: Antiproliferative activity against human PaCa-44 cells assessed as reduction in cell growth at 1 to 100 uM incubated for 48 hrs by crystal violet staining based analysis. Format: functional. To be noted: dose 1-100 µM. The essentials: as §2
Test [15] has as its system PANC-1. The test is described as follows: Antiproliferative activity against human PANC-1 cells assessed as reduction in cell growth at 1 to 100 uM incubated for 48 hrs by crystal violet staining based analysis. Format: functional. Particulars: dose 1-100 µM. Put shortly:
as §2

The test system of test [16] is MIA PaCa-2. The experiment in a line: Antiproliferative activity against human MIA PaCa-2 cells assessed as reduction in cell growth at 1 to 100 uM incubated for 48 hrs by crystal violet staining based analysis. It is filed as functional. Particulars: dose 1-100 µM. Put shortly:
as §2

In a further test the test system is Fibroblast. The experiment in a line: Antiproliferative activity against human Fibroblast assessed as reduction in cell growth at high concentration incubated for 48 hrs by crystal violet staining based analysis relative to control. It is filed as functional. Also on record: scale not given: the % may be the effect or the level left. The essentials:
as §2

Test [17] is described as follows: Antiproliferative activity in human PaCa-3 cells habouring wild type p53 assessed as decrease in cell growth at 5 uM measured after 48 hrs by Crystal violet staining based analysis relative to control. Also on record: scale not given: the % may be the effect or the level left. It is filed as functional. Put shortly:
(§4)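 PaCa-3 (wt p53) and mutant-p53 PDAC lines exposed 48 h to 5 or 10 μM. Growth by Crystal Violet staining, each line normalized to its own untreated control. Mean ± SD, n = 4.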

The subject of test [18] is PANC-1. The test is described as follows: Antiproliferative activity in human PANC-1 cells habouring p53 mutant/R273H assessed as decrease in cell growth at 10 uM measured after 48 hrs by Crystal violet staining based analysis. It is filed as functional. Put shortly:
as §4

The test system of test [19] is MIA PaCa-2. The test is described as follows: Antiproliferative activity in human MIA PaCa-2 cells habouring p53 mutant/R248W assessed as decrease in cell growth at 10 uM measured after 48 hrs by Crystal violet staining based analysis. Format: functional. The essentials: as §4
Test [20] concerns PaCa-44. The experiment in a line: Antiproliferative activity in human PaCa-44 cells habouring p53 mutant/C176S assessed as decrease in cell growth at 10 uM measured after 48 hrs by Crystal violet staining based analysis. It is filed as functional. The essentials:
as §4

Test [21] is described as follows: Antiproliferative activity in human PaCa-3 cells measured after 48 hrs by Crystal violet staining based analysis. Particulars: Paca3, 48 h. Format: functional, cell-based. The essentials:
(§5)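 IC50 from Crystal Violet growth curves. Cells in DMEM-Glutamax with 10% FBS, seeded, then exposed after 24 h to 1–100 μM for 48 h. A595 normalized to untreated cells. Three independent experiments.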

The nature of test [22]: Antiproliferative activity in human PaCa-44 cells measured after 48 hrs by Crystal violet staining based analysis. To be noted: PaCa-44, 48 h. It is filed as functional, cell-based. The essentials:
as §5

The test system of test [23] is PANC-1. The experiment in a line: Antiproliferative activity in human PANC-1 cells measured after 48 hrs by Crystal violet staining based analysis. Particulars: PANC-1, 48 h. It is filed as functional, cell-based. The essentials: as §5
For test [24], the system named is MIA PaCa-2. The experiment in a line: Antiproliferative activity in human MIA PaCa-2 cells measured after 48 hrs by Crystal violet staining based analysis. Format: functional, cell-based. To be noted: MIA PaCa-2, 48 h. The essentials:
as §5

Test [25] deals with Glyceraldehyde-3-phosphate dehydrogenase (Homo sapiens) (UniProt P04406). The test is described as follows: Inhibition of recombinant his tagged-GAPDH in human PaCa-44 cells expressed in Escherichia coli at 100 uM relative to control.
The target is the same in test [26]. The experiment in a line: Inhibition of recombinant his tagged-GAPDH in human PaCa-3 cells expressed in Escherichia coli at 100 uM relative to control.

For the molecule `Oc1ccc(C2CC(Br)=NO2)cc1` (centres undefined), the inhibition – broadly, the relative decrease from the control value, in per cent – in [1] came to 40%.

Take `BrC1=NOC(c2cccs2)C1` (centres undefined): the inhibition entry in test [2] was “inactive”.

Turning to `O=C(O)c1ccc2c(c1)CCCC21CC(Br)=NO1` (centres undefined), the inhibition in test [1] was 40%; in test [3] it was 100%; in [5], 40%; in [6], 30%. In the test on PaCa-44 [4], the outcome was Active. Further, the results for the K in [7] and in [8] were < 1 10^-8/s and < 1 10^-8/M/s, respectively.

`O=S(=O)(O)c1ccc(C2CC(Br)=NO2)cc1` (centres undefined): in test [1], the inhibition amounted to 20%.

As for `NS(=O)(=O)c1ccc(C2CC(Br)=NO2)cc1` (centres undefined), in [2], the inhibition result is “inactive”.

On to `O=C(O)c1cccc(C2CC(Br)=NO2)c1` (centres undefined), for which, in test [1], the inhibition is 20%.

For `O=C(O)c1ccc(C2CC(Br)=NO2)s1` (centres undefined), the inhibition in test [1] worked out at 20%.

With `C=CC(=O)N1CCC[C@@H](n2nc(-c3ccc(Oc4ccccc4)cc3)c3c(N)ncnc32)C1`, the K in test [8] was 10.4 10^-4/M/s.

Take `O=C(O)c1ccc(C2CC(Br)=NO2)cc1` (centres undefined): the inhibition in [1] was determined as 40%. Besides, the K is 1.11 10^-6/s in [7] and 1.84 10^-6/M/s in test [8].

With `BrC1=NOC(c2ccc(-c3nnn[nH]3)cc2)C1` (centres undefined), the inhibition entry in test [2] is “inactive”.

As to `BrC1=NOC(c2ccccc2)C1` (centres undefined), the inhibition in [1] stood at 40%. In [9], the inhibition entry was “inactive”. For the same molecule, the K in test [10] is 908 min; in test [7], 6.62 10^-5/s; in test [8], 1.1 10^-4/M/s.

Take `CC(C)[C@H]1CC[C@@]2(CO2)[C@H]2C(=O)OCC(C(=O)O)=C[C@H]12`: the K in test [11] is 0.701 min.

As for `O=C(O)c1ccccc1C1CC(Br)=NO1` (centres undefined), the inhibition entry in [2] is “inactive”.

`BrC1=NOC2(CCCc3ccccc32)C1` (centres undefined): the inhibition in test [1] was found to be 40%; in test [3] it was 100%; in [12] it was 100%; in test [5], 100%; in [6], 100%; in [25], 100%. The inhibition in test [26] worked out at 100%. The inhibition entry in [13] was “Active”. Besides, the values for the K in test [11], in [7] and in test [8] were 0.2 min, 5.25 10^-6/s and 8.75 10^-6/M/s, respectively. The outcome in the test with PaCa-3, in the test with PaCa-44 [14], in the test with PANC-1 [15], in the test on MIA PaCa-2 [16], with PANC-1 [18] and in the test with MIA PaCa-2 [19] was Active. Further, the outcome in the test with PaCa-44 [20] was Active. Also, the Activity with Fibroblast was 20%; in test [17], 42%. For the same molecule, the IC50 (as a rule, the concentration that inhibits the measured activity by half) in test [21] was 4.69 µM; in [22] it was 16.2 µM; in the test on PANC-1 [23], 21.7 µM; in the test with MIA PaCa-2 [24], 15.2 µM.
